In article PMC5063151 (Chemmedchem, 2015):

Assays:
[1] = molecular target: T1, methyl‐13C‐Met‐labeled VEGF (Homo sapiens, UniProt P15692); test: Protein-observed CSP with methyl‐13C‐Met‐labeled VEGF; assay type: binding
T1 sequence (P15692 217-315): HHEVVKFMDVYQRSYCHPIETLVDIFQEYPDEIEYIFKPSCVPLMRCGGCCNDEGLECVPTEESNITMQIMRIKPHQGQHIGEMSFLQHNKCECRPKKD
How it was run: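 Methyl‑13C‑Met‑labeled VEGF at 30 μM in 25 mM sodium phosphate pH 7.0, 50 mM NaCl, 10% D2O, usually at 45 °C. 1H–13C HSQC used 256×96 points with 8 scans per increment. 13C‑decoupled‑13C‑filtered 1D 1H spectra used 2048 points and 128 scans. KD came from ligand‑titration chemical shift perturbations.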

[2] = test system: VEGF (v107 / receptor binding site); test: STD competition assay with peptide v107; conditions: 1 mM baicalin, 10 μM VEGF, 298 K, 50 and 100 μM v107
VEGF11−109 (VEGF) = test: STD and WaterLOGSY ligand-observed NMR binding experiments; conditions: STD, 1 mM baicalin, 10 μM VEGF, 298 K
How it was run: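 Ligand‑observed STD and WaterLOGSY were run with 10 μM VEGF and 0.5 or 1 mM test compound in 25 mM sodium phosphate pH 7.0, 50 mM NaCl, […], at 37, 25 or 5 °C on 600/500 MHz spectrometers. On‑resonance saturation targeted the aliphatic protein region (STD) or the water signal (WaterLOGSY). Binding was judged from ligand STD/WaterLOGSY signals.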

Compound: &D‐Pro‐Trp‐Glu‐D‐Pro‐Trp‐Glu& (head to tail)
- VEGF binding affinity from titration experiments ([1]; CSP titration, methyl‐13C‐Met‐labeled VEGF): low‐millimolar range

Compound: O=C(O)[C@H]1O[C@@H](Oc2cc3oc(-c4ccccc4)cc(=O)c3c(O)c2O)[C@H](O)[C@@H](O)[C@@H]1O [baicalin]
- STD competition with v107 (reduction of ligand STD signals) [2]: baicalin and v107 compete for the same binding site
- Binding of isolated compound to VEGF (VEGF11−109 (VEGF)): able to bind VEGF

Compound: O=c1c(O[C@@H]2O[C@H](CO)[C@@H](O)[C@H](O)[C@H]2O)c(-c2ccc(O)c(O)c2)oc2cc(O)cc(O)c12 [quercetin‐3‐β‐glucoside]
- Methionine perturbations on 13C‐filtered‐13C‐decoupled 1H NMR spectra of VEGF ([1]; baicalin‐related flavonoids of Figure 7 a): induced methionine perturbations
